Data from ChEMBL document CHEMBL1147349, “Bisamides from Aglaia species: structure analysis and potential to reverse drug resistance with cultured cells” (1993).
In brackets after ≈: the same amount, converted by molar mass.

Key:
Type in all cases: functional
[1] = Cytotoxicity against human BCA1 cells; details: read-out: ED50 (the source's name)
Summary of the method: (§1)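 Human cancer cell lines were cultured with the test compounds at concentrations up to 20 µg/ml. The read-out was cell survival, expressed as ED50.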

HT-1080 = assay: Cytotoxicity against human HT1080 cells; details: read-out: ED50 (the source's name); summary of the method: as §1
[2] = Cytotoxicity against human LUC1 cells; details: read-out: ED50 (the source's name); summary of the method: as §1
SK-MEL-2 = assay: Cytotoxicity against human SK-MEL-2 cells; details: read-out: ED50 (the source's name); summary of the method: as §1
[3] = Cytotoxicity against human Col1 cells; details: read-out: ED50 (the source's name); summary of the method: as §1
KB = assay: Cytotoxicity against human KB cells; details: read-out: ED50 (the source's name); summary of the method: as §1
[4] = Cytotoxicity against vinblastine-resistant human KBV1 cells; details: KB-V1, read-out: ED50 (the source's name)
Summary of the method: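 KB-V1 cells are routinely maintained in vinblastine (1 µg/ml) to keep the drug-resistant phenotype. For this test they were cultured with the test compounds without vinblastine, at concentrations up to 20 µg/ml. The read-out was cell survival, expressed as ED50.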

[5] = Cytotoxicity against vinblastine-resistant human KBV1 cells by dose-response study in presence of 1 ug/ml vinblastine; details: KB-V1, read-out: ED50 (the source's name)
Summary of the method: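 The resistant KB-V1 line, normally kept in vinblastine (1 µg/ml), was exposed to the test compounds up to 20 µg/ml. Vinblastine at 1 µg/ml was present in the culture medium during treatment. The read-out was cell survival, expressed as ED50.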

A-431 = assay: Cytotoxicity against human A431 cells; details: read-out: ED50 (the source's name); summary of the method: as §1
LNCaP = assay: Cytotoxicity against human LNCAP cells; details: read-out: ED50 (the source's name); summary of the method: as §1
ZR-75-1 = assay: Cytotoxicity against human ZR-75-1 cells; details: read-out: ED50 (the source's name); summary of the method: as §1

| SMILES | EC50 [1] | EC50 (HT-1080) | EC50 [2] | EC50 (SK-MEL-2) | EC50 [3] | EC50 (KB) | EC50 [4] | EC50 [5] | EC50 (A-431) | EC50 (LNCaP) | EC50 (ZR-75-1) |
| --- | --- | --- | --- | --- | --- | --- | --- | --- | --- | --- | --- |
| CC[C@H](C)C(=O)N[C@@H]1CCCN1C(=O)/C=C/c1ccccc1 | > 20 mg/L | > 20 mg/L | > 20 mg/L | > 20 mg/L | > 20 mg/L | > 20 mg/L | > 20 mg/L | 4.2 mg/L | > 20 mg/L | > 20 mg/L | > 20 mg/L |
| CC[C@H](C)C(=O)N[C@H]1CCCN1C(=O)/C=C/c1ccccc1 [ODORINE] | > 20 mg/L | > 20 mg/L | > 20 mg/L | > 20 mg/L | > 20 mg/L | > 20 mg/L | > 20 mg/L | 6.4 mg/L | > 20 mg/L | > 20 mg/L | > 20 mg/L |
| CC(C)C(=O)N[C@H]1CCCN1C(=O)/C=C/c1ccccc1 [PIRIFERINE] | > 20 mg/L | > 20 mg/L | > 20 mg/L | > 20 mg/L | > 20 mg/L | > 20 mg/L | 10 mg/L (≈ 34.9 µM) | 8.5 mg/L | > 20 mg/L | > 20 mg/L | > 20 mg/L |
| O=C(/C=C/c1ccccc1)NCCCCNC(=O)c1ccccc1 [PYRAMIDATINE] | > 20 mg/L | > 20 mg/L | > 20 mg/L | > 20 mg/L | > 20 mg/L | > 20 mg/L | > 20 mg/L | > 20 mg/L | > 20 mg/L | > 20 mg/L | > 20 mg/L |
| CC[C@]1(O)C[C@@H]2CN(CCc3c([nH]c4ccccc34)[C@@](C(=O)OC)(c3cc4c(cc3OC)N(C)[C@H]3[C@@](O)(C(=O)OC)[C@H](OC(C)=O)[C@]5(CC)C=CCN6CC[C@]43[C@@H]65)C2)C1 [VINBLASTINE] |  |  |  |  |  | 0.002 mg/L (≈ 0.00247 µM) | 2.6 mg/L (≈ 3.21 µM) |  |  |  |  |
